# Calls of active or inactive are those of the source. The calls are words filed in the database; no cut-off is given here.
# Assays:
# [1] = tested on: Mycolicibacterium smegmatis; experiment: Antimicrobial activity against Mycobacterium smegmatis ATCC 12051 after 5 days by microbroth dilution antibiotic susceptibility assay; format: functional; settings: ATCC 12051, 120 h
# Procedure, shortened: (§1)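 Microbroth dilution per CLSI M24-A for fast-growing mycobacteria. Compounds prepared in sterile 20% DMSO and serially diluted to eight concentrations, triplicate on separate plates. Uninoculated and untreated (media + 20% DMSO) controls plus a control antibiotic column. Incubated 5 days at 30 °C; growth relative to untreated wells scored visually to give MIC.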
# [2] = tested on: Mycolicibacterium diernhoferi; experiment: Antimicrobial activity against Mycobacterium diernhoferi ATCC 19340 after 5 days by microbroth dilution antibiotic susceptibility assay; format: functional; settings: ATCC 19340, 120 h; procedure, shortened: as §1
# [3] = tested on: Enterococcus faecium; experiment: Antimicrobial activity against vancomycin-resistant Enterococcus faecium Ef 379 after 22 hrs by microbroth dilution antibiotic susceptibility assay; format: functional, organism-based; settings: Ef 379, 22 h
# Procedure, shortened: (§2)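 CLSI M7-A6 broth microdilution, run in triplicate. Compounds were made up in sterile 20% DMSO and serially diluted to eight concentrations. Plates carried uninoculated and untreated controls (media + 20% DMSO) plus a control antibiotic column. OD600 was read at time zero and after 22 h at 37 °C. Time-zero readings were subtracted, survival was calculated relative to vehicle wells, and IC50 was derived.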
# [4] = tested on: Staphylococcus aureus; experiment: Antimicrobial activity against methicillin-resistant Staphylococcus aureus ATCC 33591 after 22 hrs by microbroth dilution antibiotic susceptibility assay; format: functional, organism-based; settings: ATCC 33591, 22 h; procedure, shortened: as §2
# [5] = tested on: Pseudomonas aeruginosa; experiment: Antimicrobial activity against Pseudomonas aeruginosa ATCC 14210 after 22 hrs by microbroth dilution antibiotic susceptibility assay; format: functional, organism-based
# Procedure, shortened: (§3)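 Microbroth dilution per CLSI M7-A6. Compounds in sterile 20% DMSO, serially diluted to eight concentrations, tested in triplicate with uninoculated and untreated controls. Control antibiotic was gentamycin for P. aeruginosa, ciprofloxacin for P. vulgaris and nystatin for C. albicans. OD600 read at time zero and after 22 h at 37 °C. Survival relative to vehicle calculated after baseline subtraction; IC50 derived.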
# [6] = tested on: Candida albicans; experiment: Antimicrobial activity against Candida albicans ATCC 14035 after 22 hrs by microbroth dilution antibiotic susceptibility assay; format: functional, organism-based; procedure, shortened: as §3
# [7] = tested on: Proteus vulgaris; experiment: Antimicrobial activity against Proteus vulgaris ATCC 12454 after 22 hrs by microbroth dilution antibiotic susceptibility assay; format: functional, organism-based; procedure, shortened: as §3
Compound,MIC [1] [µg/mL],MIC [2] [µg/mL],IC50 [3] [µg/mL],IC50 [4] [µg/mL],Activity [5],Activity [6],Activity [7]
CC(C)=C[C@@H]1C[C@H](C)[C@H]2CC[C@H](C)c3c2c1c(C)c1nc(Cc2ccccc2)oc31,> 64,4,> 128,> 128,inactive,inactive,–
CC(C)=C[C@@H]1C[C@H](C)[C@H]2CC[C@H](C)c3c2c1c(C)c1nc(CC(N)=O)oc31,4,2,4,3,inactive,inactive,inactive
NNC(=O)c1ccncc1 [ISONIAZID],1,0.25,–,–,–,–,–
CC(C)=C[C@@H]1C[C@H](C)[C@H]2CC[C@H](C)c3c2c1c(C)c1nc([C@@H](C)O)oc31,16,8,> 128,> 128,inactive,inactive,–
CC(C)=C[C@@H]1C[C@H](C)[C@H]2CC[C@H](C)c3c2c1c(C)c1ncoc31 [PSEUDOPTEROXAZOLE],2,4,13,> 128,inactive,inactive,inactive
CCCCCc1nc2c(C)c3c4c(c2o1)[C@@H](C)CC[C@@H]4[C@@H](C)C[C@H]3C=C(C)C [HOMOPSEUDOPTEROXAZOLE],> 64,> 64,> 128,> 128,inactive,inactive,–
CN[C@H](CC(C)C)C(=O)N[C@H]1C(=O)N[C@@H](CC(N)=O)C(=O)N[C@H]2C(=O)N[C@H]3C(=O)N[C@H](C(=O)N[C@H](C(=O)O)c4cc(O)cc(O)c4-c4cc3ccc4O)[C@H](O)c3ccc(c(Cl)c3)Oc3cc2cc(c3O[C@@H]2O[C@H](CO)[C@@H](O)[C@H](O)[C@H]2O[C@H]2C[C@](C)(N)[C@H](O)[C@H](C)O2)Oc2ccc(cc2Cl)[C@H]1O [VANCOMYCIN],–,–,–,12.2,–,–,–
COC(=O)CCc1nc2c(C)c3c4c(c2o1)[C@@H](C)CC[C@@H]4[C@@H](C)C[C@H]3C=C(C)C,> 128,> 128,> 128,> 128,inactive,inactive,–
CC(C)=C[C@@H]1C[C@H](C)[C@H]2CC[C@H](C)c3c2c1c(C)c1nc(-c2ccc(F)cc2)oc31,> 64,> 64,–,–,inactive,inactive,–
CC(C)=C[C@@H]1C[C@H](C)[C@H]2CC[C@H](C)c3c2c1c(C)c1ocnc31 [ISOPSEUDOPTEROXAZOLE],8,8,13,> 128,inactive,inactive,–
CO[C@H]1/C=C/O[C@@]2(C)Oc3c(C)c(O)c4c(O)c(c(/C=N/N5CCN(C)CC5)c(O)c4c3C2=O)NC(=O)/C(C)=C\C=C\[C@H](C)[C@H](O)[C@@H](C)[C@@H](O)[C@@H](C)[C@H](OC(C)=O)[C@@H]1C [RIFAMPIN],4,4,8.75,–,–,–,–
CC(C)=C[C@@H]1C[C@H](C)[C@H]2CC[C@H](C)c3c2c1c(C)c1nc(CCC(=O)O)oc31,8,4,12,12,inactive,inactive,–
COc1ccccc1-c1nc2c(C)c3c4c(c2o1)[C@@H](C)CC[C@@H]4[C@@H](C)C[C@H]3C=C(C)C,> 64,> 64,> 128,> 128,inactive,inactive,–
CSCCc1nc2c(C)c3c4c(c2o1)[C@@H](C)CC[C@@H]4[C@@H](C)C[C@H]3C=C(C)C,16,16,> 128,> 128,inactive,inactive,–
CC(C)=C[C@@H]1C[C@H](C)[C@H]2CC[C@H](C)c3c2c1c(C)c1nc(CCC(N)=O)oc31,4,4,7,7,inactive,inactive,–
CC[C@H](C)c1nc2c(C)c3c4c(c2o1)[C@@H](C)CC[C@@H]4[C@@H](C)C[C@H]3C=C(C)C,> 64,> 64,> 128,> 128,inactive,inactive,–
CC(C)=C[C@@H]1C[C@H](C)[C@H]2CC[C@H](C)c3c2c1c(C)c1nc(C)oc31,8,4,2.5,> 128,inactive,inactive,–

# — ChEMBL document CHEMBL1833970, “One-pot syntheses of pseudopteroxazoles from pseudopterosins: a rapid route to non-natural congeners with improved antimicrobial activity” (J Nat Prod, 2011)
